In the library only some 4.6% were active in any assay of this set; here they are far more common.
OX1R antag-1 – human HCRTR1 antagonism; inhibition, % at 5 µM; CHO/OX1R cells, Fluo-8 calcium fluorescence, orexin A; O43613; AID 434989; actives 0.43% (n = 330,000);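 active = inhibition above its plate's threshold, mean inhibition of all tested compounds on the plate plus 3 SD, cut at about 37% in these data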;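 note: 0% = orexin A challenge wells and 100% = SB-334867-A antagonist wells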
TAAR1 agonist – agonists of human TAAR1. Q96RJ0. CHO RD-HGA16 TAAR1, Fluo-8 calcium fluorescence; vehicle wells 0%, saturating PEA agonist 100%. activation, % at 3 µM. actives 0.99% (n = 360,000). AID 624467;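 active = activation above the mean activation of all test compounds in the run plus 3 SD, cut at about 38% in these data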
Target sequence (Q96RJ0 whole entry, looked up): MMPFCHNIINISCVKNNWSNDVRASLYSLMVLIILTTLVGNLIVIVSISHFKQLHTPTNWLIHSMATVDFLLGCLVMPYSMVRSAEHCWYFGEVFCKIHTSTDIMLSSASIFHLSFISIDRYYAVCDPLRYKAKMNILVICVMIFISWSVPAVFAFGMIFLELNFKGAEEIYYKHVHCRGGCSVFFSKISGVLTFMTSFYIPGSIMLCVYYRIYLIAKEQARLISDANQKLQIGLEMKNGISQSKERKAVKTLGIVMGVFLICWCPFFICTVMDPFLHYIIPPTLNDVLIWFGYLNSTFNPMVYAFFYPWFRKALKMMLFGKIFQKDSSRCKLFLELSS
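System: CHO-derived RD-HGA16 cells with stable Gα16 and human TAAR1. Times: 17-24 h plating, Fluo-8 75 min 37 °C, 30 min RT. Measured by: calcium-sensitive Fluo-8 signal, excitation 470-495, emission 515-575 nm. Read-out basis: % activation relative to PEA EC100 response. Control set: DMSO and PEA EC100. Repeats: no replicates (n 1).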
GPR7 antagonist – human neuropeptides B/W receptor 1 antagonism; GPR7-expressing cells, fluorescence antagonist assay; inhibition, % at 4.4 µM; actives 1.1% (n = 290,000); in the data active = inhibition above about 16%, passing the limit was not always enough;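 note: cells stimulated with the agonist NPW; 0% = agonist with vehicle and 100% = vehicle without agonist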
Target sequence (P48145 whole entry, looked up): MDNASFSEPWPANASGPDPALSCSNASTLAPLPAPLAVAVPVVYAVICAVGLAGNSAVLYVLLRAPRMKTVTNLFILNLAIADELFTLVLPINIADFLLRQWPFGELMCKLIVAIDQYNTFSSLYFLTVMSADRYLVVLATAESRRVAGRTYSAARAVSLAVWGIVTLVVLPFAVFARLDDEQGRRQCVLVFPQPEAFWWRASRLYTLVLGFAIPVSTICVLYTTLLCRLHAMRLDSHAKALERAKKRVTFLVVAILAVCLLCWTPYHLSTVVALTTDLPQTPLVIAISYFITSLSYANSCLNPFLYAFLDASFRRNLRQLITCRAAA
CHO parental Ca – signal in parental CHO cells, OX1R antagonist counter-screen. parental CHO-K1, ATP-induced calcium, Fluo-8 fluorescence. inhibition, % at 5.6 µM. actives 0.63% (n = 330,000);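 active = inhibition above that plate's mean sample inhibition plus 3 SD, cut at about 26% in these data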;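 note: 0% = ATP-challenged DMSO wells and 100% = DMSO wells without ATP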
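Test system: untransfected parental CHO cell line; also added: ATP stimulus; dosing: 5.6 µM, single dose; signal: calcium-sensitive Fluo-8 fluorescence; measure: percent inhibition of ATP-evoked calcium rise, normalized to controls; benchmarks: low control ATP plus DMSO, high control DMSO only; replication: one well per compound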
TAAR1 antagonist – human TAAR1 antagonism. inhibition, % at 3 µM. CHO RD-HGA16 TAAR1, Fluo-8 calcium fluorescence, antagonist. Q96RJ0. actives 1.5% (n = 360,000);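 active = inhibition above a per-plate cutoff, the mean inhibition of test compounds on that plate plus 3 SD, cut at about 49% in these data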;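 note: 0% = DMSO plus EC80 beta-PEA response and 100% = DMSO alone without agonist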
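Test system: hTAAR1-expressing CHO RD-HGA16 cells, Gα16-coupled; Probe or stimulus: EC80 β-phenethylamine stimulus; Compound dosing: single nominal final test compound concentration of 3 µM; Timing: 140 s kinetic read after compound, 140 s after agonist; Signal: Fluo-8 calcium-sensitive fluorescence; Measure: % inhibition of agonist calcium response; Controls: DMSO and EC80 PEA controls.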
OX1R antag-2 – OX1R (human) antagonism; OX1R-expressing cells, FRET antagonist read-out; inhibition, % at 6.6 µM; actives 1.8% (n = 330,000); in the data active = inhibition mostly above about 38%, no sharp cut-off; inactive = mostly below about 40%;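 note: 0% = agonist challenge alone and 100% = reference antagonist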
OX1R HTRF conf – confirmation of human orexin 1 receptor antagonists, HTRF format; shares compounds with OX1R antag-2; OX1R-expressing cells, HTRF antagonist assay; inhibition, % at 6.6 µM; actives 49% (n = 1,800); in the data active = inhibition above about 55%;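 note: CHO cells expressing OX1R stimulated with orexin A at about EC80; 0% = agonist challenge alone and 100% = reference antagonist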
CHO-K1 HTRF cnt – counter-screen for OX1R antagonists: effect in parental CHO-K1 cells; HTRF counterscreen; inhibition, % at 6.6 µM; actives 48% (n = 1,800); shares compounds with OX1R antag-2; in the data active = inhibition above about 17%;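 note: 0% = agonist challenge with vehicle and 100% = vehicle alone without agonist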
An asterisk follows results filed as active; · = no result given.

SMILES	OX1R antag-1	TAAR1 agonist	GPR7 antagonist	CHO parental Ca	TAAR1 antagonist	OX1R antag-2	OX1R HTRF conf	CHO-K1 HTRF cnt
CN(CC(=O)Nc1ccc(F)cc1)C(=O)CN1C(=O)c2cccc([N+](=O)[O-])c2C1=O	-3	3	·	-4	-17	8	·	·
COc1cc(CCC(=O)N2CCN(c3cccc(C)c3C)CC2)cc(OC)c1OC	-20	0	-3	-22	-14	9	·	·
Cc1cc(=O)oc2c3c(cc(OCC(=O)NCCC(=O)O)c12)OC(C)(C)CC3	·	1	-3	·	6	·	·	·
N#Cc1cc([N+](=O)[O-])ccc1Oc1ccc(-c2nnco2)cc1	-5	4	13	6	-19	79*	35	42*
COc1ccc(-c2ccc(/C=C3/C(=N)N4C(C)=CSC4=NC3=O)o2)c([N+](=O)[O-])c1	11	11	-5	-10	41	91*	58*	18*
CC(=O)Nc1c([N+](=O)[O-])cc2c3c(cccc13)CC2	·	1	·	·	-12	·	·	·
C#CCNC(=O)C[C@@H]1C[C@@]2(C(=O)OC)CC(C)(C)CC=C2N(CCCCCCCC)C1=O	·	2	·	·	-45	·	·	·
CC1=C(C(=O)N2CCCCCC2)CC(CC(=O)NCCCCc2ccccc2)C(=O)N1Cc1ccccc1 (stereo not drawn)	·	3	·	·	-1	·	·	·
COC(=O)C1=C(C)N(Cc2ccccc2C(F)(F)F)C(=NCc2ccccc2C(F)(F)F)NC1c1ccc(F)cc1 (stereo not drawn)	·	-1	·	·	-24	·	·	·
O=C(NNc1c2ccccc2nc2ccccc12)c1cccc(O)c1	-4	3	-6	-13	19	26	·	·
O=C(CN1C(=O)c2ccc([N+](=O)[O-])cc2C1=O)NCc1ccco1	-11	0	-4	-1	9	88*	46	53*
CCCCC[C@@H](C)N1C[C@@H](COCc2ccccc2)Oc2cc(N3CCC[C@H]3C(N)=O)ccc2S1(=O)=O	·	3	·	·	-38	·	·	·
COc1cc(C(c2c(C)[nH][nH]c2=O)c2c(C)[nH][nH]c2=O)cc([N+](=O)[O-])c1O	-8	1	-5	-4	-23	78*	35	44*
O=C(NNC(=O)c1ccc(O)c(Cl)c1)c1cccc(S(=O)(=O)N2CCOCC2)c1	5	2	·	-11	-22	13	·	·
Nc1ccccc1C(=O)NN=Cc1cccc([N+](=O)[O-])c1	·	1	·	·	7	·	·	·
COc1ccc(NC(=O)C2Cc3c(-c4cccc(C(N)=O)c4)ccnc3O2)cn1 (stereo not drawn)	·	2	·	·	-23	·	·	·
COc1cccc(C(=O)Nc2cccc(-c3nnc(-c4ccco4)o3)c2)c1	-25	17	-14	-22	43	104*	35	5
O=C(Cc1cccs1)Nc1cccc(-c2nc3ccccc3o2)c1	7	10	-14	-21	28	77*	74*	0
O=C1c2cc(S(=O)(=O)NCCO)ccc2-c2ccc(S(=O)(=O)NCCO)cc21	-3	2	1	1	6	79*	61*	64*
CCCCN1C=CC(=C2N=c3cccc([N+](=O)[O-])c3=N2)C=C1	-1	1	2	6	11	157*	59*	100*
Cc1cc(C)n2[nH]c(=O)c(N=Nc3ccc(S(N)(=O)=O)cc3)c2n1	-13	0	3	-5	17	88*	57*	85*
COC(=O)c1cn(NC(=O)Cc2ccc(Cl)c(Cl)c2)c(=O)c2ccccc12	-19	3	-10	-18	-14	87*	81*	8
C[C@H]1CN(C(=O)OC(C)(C)C)CCN1c1ccc(N2CC[C@@H](O)C2)c(C#N)c1	·	5	·	·	-7	·	·	·
CC(C)(C)OC(=O)N[C@H]1C=C[C@@H](CC(=O)OCC(F)(F)F)C1	·	3	·	·	-12	·	·	·
O=C(O)c1cccc(Nc2ccc3nonc3c2[N+](=O)[O-])c1	-3	0	-6	2	-12	92*	58*	97*
SMILES	OX1R antag-1	TAAR1 agonist	GPR7 antagonist	CHO parental Ca	TAAR1 antagonist	OX1R antag-2	OX1R HTRF conf	CHO-K1 HTRF cnt
COc1cc(/C=N/NC(=O)c2ccc(F)cc2)ccc1OC(=O)c1ccco1	-15	3	5	-14	2	5	·	·
CCOC(=O)C1CCN(C2=C(NS(=O)(=O)c3ccc(Cl)cc3)C(=O)c3ccccc3C2=O)CC1	11	-2	-17	-21	31	114*	119*	42*
CC(C)(C)C(=O)COC(=O)c1ccc(N)c([N+](=O)[O-])c1	-1	5	-10	-6	0	19	·	·
COc1cccc(/C=N/NC(=O)c2c(-c3ccccc3)noc2C)c1O	4	8	-17	-13	-9	98*	34	10
Cc1ccc(N2C(=O)N(CC(=O)N3c4ccccc4CC3C)C(=O)C2C)cc1 (stereo not drawn)	·	-2	·	·	-36	·	·	·
CC1CCCC(NC(=O)COC(=O)CCC(=O)c2ccc(F)cc2)C1C (stereo not drawn)	-2	-1	·	-3	-25	12	·	·
CC(OC(=O)CNS(=O)(=O)c1ccc2ccccc2c1)C(=O)N(C)c1ccccc1 (stereo not drawn)	-12	0	0	-1	-18	49	·	·
CCOC(=O)C1(Cc2ccccc2)CCN(Cc2cccc(OC)c2O)CC1	-14	7	-7	-24	-22	12	·	·
COc1ccc(N=Nc2nc3cc(Br)c(Br)cc3n2C)c(OC)c1	27	10	-4	11	6	84*	88*	19*
CCOC(=O)Cc1csc(NC(=O)CSc2ncnc3c2cnn3-c2ccc(OC)cc2)n1	29	18	-2	13	50*	80*	27	4
CC(=O)Nc1ccc(/C=N\NC(=O)CNS(=O)(=O)c2ccc([N+](=O)[O-])cc2)cc1	1	0	12	-1	11	35	·	·
C[C@H]1CN([C@@H](C)CO)S(=O)(=O)c2ccc(Br)cc2O[C@@H]1CN(C)Cc1cccc(F)c1	·	0	·	·	7	·	·	·
Cn1cnnc1Sc1ccc(C(=O)OCC(=O)NCC(F)(F)F)cc1[N+](=O)[O-]	-7	-1	-15	9	-13	78*	30	43*
COC(=O)c1nc(C(=O)OC)c(C(=O)OC)nc1C(=O)OC	-10	6	-10	-12	1	102*	49	22*
O=C(NCCCN1CCOCC1)c1ccc(Cl)cc1[N+](=O)[O-]	-19	1	-4	-6	19	106*	36	7
Cc1nn2c3ccccc3nc2c2ccccc12	25	2	-9	-11	-1	88*	83*	-12
CCc1nc2ccc(C(=O)NCCOc3ccc(OC)cc3)cn2c1N(CC)Cc1ccc(OC)c(OC)c1	·	0	·	·	-2	·	·	·
